ChEMBL document CHEMBL4665897, “α-Linolenic Acid-Valproic Acid Conjugates: Toward Single-Molecule Polypharmacology for Multiple Sclerosis” (ACS Med Chem Lett, 2020)
Calls of active or inactive are those of the source. No cut-off for these calls is given here.

How the values were obtained:
[1] = tested on: Cerebellar granule neurone; experiment: Neuroprotective activity against glutamate/glycine-induced excitotoxicity in rat primary Cerebellar granule neurone at 5 uM preincubated for 6 hrs measured after 24 hrs by MTT assay; format: functional, tissue-based
In short: (§1)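 Primary rat cerebellar granule neurons at 8 DIV pretreated 6 h with compound (5, 10, 25 μM), then 100 μM glutamate/10 μM glycine added for a further 24 h with compound present. Viability was read by MTT, expressed as % of control. Values are mean SE of at least four experiments, each in triplicate.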

Olineu [2] = experiment: Induction in mouse Oli-neu cell differentiation to oligodendrocytes assessed as increase in CNPase expression at 5 uM after 72 hrs by Western blot analysis; format: functional
In short: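 Oli-Neu cells exposed to 5 μM compound; Olig2 was assessed at 48 h and CNPase at 72 h. Values are % of control, mean SE of at least three experiments, one-way ANOVA with Bonferroni.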

[3] = target: T1, Histone deacetylase (Homo sapiens) (UniProt Q13547+O15379+Q9UBN7+Q92769+Q9UQL6+Q8WUI4+Q9BY41+Q96DB2+P56524+Q9UKV0+Q969S8); experiment: Inhibition of HDAC in human medulloblastoma (DAOY) cells assessed as increase in acetylated histone levels at […] after 48 hrs by densitometric analysis
Olineu [4] = experiment: Induction in mouse Oli-neu cell differentiation to oligodendrocytes assessed as decrease in cell number at 5 uM after 48 hrs; format: functional
In short: (§2)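 Oli-Neu cells (immortalized mouse oligodendrocyte precursors) exposed to 5 μM compound for 48 h. Proliferation was scored by cell counting and differentiation by filament length. Values are % of control, mean SE of at least three experiments, one-way ANOVA with Bonferroni.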

[5] = tested on: Cerebellar granule neurone; experiment: Neuroprotective activity against glutamate/glycine-induced excitotoxicity in rat primary Cerebellar granule neurone at 10 uM preincubated for 6 hrs measured after 24 hrs by MTT assay; format: functional, tissue-based; in short: as §1
[6] = tested on: Cerebellar granule neurone; experiment: Neuroprotective activity against glutamate/glycine-induced excitotoxicity in rat primary Cerebellar granule neurone at 25 uM preincubated for 6 hrs measured after 24 hrs by MTT assay; format: functional, tissue-based; in short: as §1
[7] = target: T1, Histone deacetylase (Homo sapiens); experiment: Inhibition of HDAC in human medulloblastoma (DAOY) cells assessed as increase in acetylated histone levels at 0.5 mM after 48 hrs by densitometric analysis
In short: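 HDAC inhibition in human DAOY medulloblastoma cells was read as acetylated histone H3 by immunoblot densitometry. […] Values are mean SD of three independent experiments, Newman–Keuls after ANOVA versus vehicle.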

Olineu [8] = experiment: Induction in mouse Oli-neu cell differentiation to oligodendrocytes assessed as increase in filament length at 5 uM after 48 hrs; format: functional; in short: as §2
Olineu [9] = experiment: Induction in mouse Oli-neu cell differentiation to oligodendrocytes assessed as decrease in Olig2 expression at 5 uM after 48 hrs by Western blot analysis
N9 (Mus musculus) [10] = experiment: Immunomodulatory activity in LPS treated mouse N9 microglial cells assessed as shift in M1 neurotoxic phenotype to M2 neuroprotective by measuring TREM2 expression level at 0.5 uM preincubated for 6 hrs by western blot analysis
N9 (Mus musculus) [11] = experiment: Immunomodulatory activity in LPS treated mouse N9 microglial cells assessed as shift in M1 neurotoxic phenotype to M2 neuroprotective by measuring decrease in iNOS expression level at 0.5 uM preincubated for 6 hrs by western blot analysis
N9 (Mus musculus) [12] = experiment: Immunomodulatory activity in LPS treated mouse N9 microglial cells assessed as reduction in nitrite level at 0.5 uM preincubated for 6 hrs by Griess reagent assay; conditions: time 24.0 hrs

Row | Compound | Activity [1] | Activity (Olineu [2]) | inhibition [3] | Activity (Olineu [4]) | Activity [5] | Activity [6] | inhibition [7] | Activity (Olineu [8]) | Activity (Olineu [9]) | inhibition (N9 (Mus musculus) [10]) | inhibition (N9 (Mus musculus) [11]) | inhibition (N9 (Mus musculus) [12])
1 | CCCC(CCC)C(=O)O | inactive | Active | Active | Active | inactive | inactive | – | – | – | – | – | –
2 | CC/C=C\C/C=C\C/C=C\CCCCCCCC(=O)NCCNC(=O)C(CCC)CCC | Active | Active | Active | Active | Active | inactive | Active | Active | Active | inactive | Active | Active
3 | CC/C=C\C/C=C\C/C=C\CCCCCCCC(=O)O | – | – | – | – | – | inactive | – | – | – | – | – | –
4 | CC/C=C\C/C=C\C/C=C\CCCCCCCC(=O)NCCOC(=O)C(CCC)CCC | Active | – | Active | Active | Active | inactive | Active | Active | Active | inactive | Active | Active
